Assay results: publication PMC4489446 (Memórias do Instituto Oswaldo Cruz, 2015)

Columns and labels:
[1] = test system: Leishmania amazonensis promastigotes; test: In vitro activity against promastigotes; assay type: cell-based; details: 72 h; for IC50: Leishmania amazonensis; for MPC (minimal parasiticide concentration): promastigotes, 26 °C, mean ± SD
How it was run: (§1)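 Strains: L. amazonensis MHOM/77/LTB0016, L. infantum MHOM/FR/78/LEM75, L. braziliensis MHOM/BR/75/M2 903. Log-phase promastigotes at 5 x 10^5/mL in Schneider's with 10% heat-inactivated FBS; compound added from two-fold DMSO stocks (4 mg/mL–3.9 µg/mL), DMSO at most 0.5%. Incubated 72 h at 26 °C. MPC = geometric mean (4 replicates) of concentrations fully stopping motility, by microscope. Then p-nitrophenyl phosphate, 3 h 37 °C, A405, minus parasite-free drug wells. IC50 by Emax sigmoid fit; at least three repeats.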

[2] = test system: Leishmania braziliensis promastigotes; test: In vitro activity against promastigotes; assay type: cell-based; details: 72 h; for IC50: Leishmania braziliensis; for MPC (minimal parasiticide concentration): promastigotes, 26 °C, mean ± SD
How it was run: as §1

[3] = test system: Leishmania infantum promastigotes; test: In vitro activity against promastigotes; assay type: cell-based; details: 72 h; for IC50: Leishmania infantum; for MPC (minimal parasiticide concentration): promastigotes, 26 °C, mean ± SD
How it was run: as §1

[4] = Cytotoxicity against mammalian cells; assay type: cell-based; details: human, HeLa-KB cells (subline of HeLa, ATCC CCL-17)
How it was run: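 HeLa-KB cells seeded at 4 x 10^4/mL in RPMI-1640 with 10% heat-inactivated FCS and held 24 h (5% CO2). Medium was replaced by test compound in fresh medium, 30 µg/mL to 100 ng/mL, in triplicate, with a podophyllotoxin positive control. After 72 h, alamarBlue for 4 h, then fluorescence at 530/585 nm. CC50 from a nonlinear Emax sigmoid fit; at least three repeats.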

Leishmania amazonensis = test: Mouse model of experimental cutaneous leishmaniasis, lesion size; assay type: in vivo, BALB/c mice; details: furvina 2 mg/Kg, UC245 100 mg/Kg; for average lesion size with respect to the control group: experiment 2: early lesions, intraperitoneal every 12 h for 14 days, 28 days of follow up; for effect on chronic lesions (in words): experiment 3: chronic lesions, 18 weeks post-infection, every 12 h for 14 days
How it was run: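 Female BALB/c mice (16-18 g, 6-8 weeks) infected intradermally in the footpad with 5 x 10^6 stationary-phase promastigotes. Intraperitoneal dosing every 12 h for 14 days, test compounds in Miglyol 810. Controls were untreated infected mice and amphotericin B (1 mg/Kg in early lesions; 5 mg/Kg every 48 h in chronic). Lesions measured weekly by Vernier calliper; chronic size taken as dorsoplantar × lateral diameter.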

[5] = test system: intracellular amastigotes; test: Activity against intracellular amastigotes in mouse peritoneal macrophages; assay type: cell-based; details: drug concentrations not toxic to mouse peritoneal macrophages used as host cells; data not shown
[6] = test system: promastigotes of Leishmania amazonensis, Leishmania infantum and Leishmania braziliensis; assay type: cell-based; details: read-out: Average IC50
How it was run: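 IC50 was measured separately for L. amazonensis, L. infantum and L. braziliensis promastigotes. Each assay: 72 h at 26 °C, phosphatase read-out (p-nitrophenyl phosphate, A405), Emax sigmoid fit. The average IC50 is the arithmetic mean of the three species' IC50 values.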

| IC50 [1] | IC50 [2] | IC50 [3] | IC50 [6] | Structure (SMILES) | MPC (minimal parasiticide concentration) ([1]; complete arrest of motion) | MPC (minimal parasiticide concentration) ([2]; complete arrest of motion) | MPC (minimal parasiticide concentration) ([3]; complete arrest of motion) | CC50 at 72 h [4] | average lesion size with respect to the control group (Leishmania amazonensis) | effect on chronic lesions (in words) (Leishmania amazonensis) | efficacy in reducing the percentage of infected cells [5] | MPC (minimal parasiticide concentration) ([1]; amphotericin B) | MPC (minimal parasiticide concentration) ([2]; amphotericin B) | MPC (minimal parasiticide concentration) ([3]; amphotericin B) |
| --- | --- | --- | --- | --- | --- | --- | --- | --- | --- | --- | --- | --- | --- | --- |
| 800 ± 300 nM | 900 ± 400 nM | 1200 ± 300 nM | 970 nM | O=[N+]([O-])C(Br)=Cc1ccc(Br)o1 [Furvina, 2-bromo-5-(2-bromo-2-nitrovinyl)-furan] | 5.2 ± 0.4 µM | 1.7 ± 0.4 µM | 2.9 ± 0.3 µM | 13600 ± 2200 nM | 59% | progressively decreased lesion sizes | under 50% |  |  |  |
| 29 ± 5 nM | 14 ± 3 nM | 14 ± 4 nM |  | C[C@@H]1[C@H](O)[C@@H](C)/C=C/C=C/C=C/C=C/C=C/C=C/C=C/[C@H](O[C@@H]2O[C@H](C)[C@@H](O)[C@H](N)[C@@H]2O)C[C@@H]2O[C@](O)(C[C@@H](O)C[C@@H](O)[C@H](O)CC[C@@H](O)C[C@@H](O)CC(=O)O[C@H]1C)C[C@H](O)[C@H]2C(=O)O [Amphotericin B, amphotericin B, reference compound] |  |  |  |  |  |  |  | 55 ± 7 nm | 30 ± 6 nm | 17 ± 5 nm |
| 900 ± 200 nM | 1000 ± 300 nM | 900 ± 300 nM | 930 nM | CC(=Cc1ccc(Br)o1)[N+](=O)[O-] [UC245, 2-bromo-5-(2-methyl-2-nitrovinyl)-furan] | 6.1 ± 0.4 µM | 5.7 ± 0.4 µM | 2.7 ± 0.4 µM | 16700 ± 1800 nM | 55% | did not show any efficacy | under 50% |  |  |  |
|  |  |  |  | COc1cc([C@@H]2c3cc4c(cc3[C@H](O)[C@H]3COC(=O)[C@H]23)OCO4)cc(OC)c1OC [podophyllotoxin, reference compound] |  |  |  | 5.3 ± 1.4 nM |  |  |  |  |  |  |
